Source: ChEMBL document CHEMBL1649231, “In vitro activities of panduratin A against clinical Staphylococcus strains” (2009)
Converted amounts (≈) assume the structure as drawn.

Columns and labels:
Assay type in all cases: functional
[1] = tested on: Staphylococcus haemolyticus; assay: Antimicrobial activity against methicillin-susceptible coagulase-negative Staphylococcus haemolyticus assessed as resistant isolates after 24 hrs by broth microdilution method
[2] = tested on: Staphylococcus epidermidis; assay: Antimicrobial activity against methicillin-resistant coagulase-negative Staphylococcus epidermidis after 24 hrs by broth microdilution method
Method in brief: (§1)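 Clinical isolates came from blood, body fluids, genital secretions, pus or sputum, identified conventionally or by Vitek. MICs were run by CLSI M7-A6 broth microdilution in Mueller-Hinton broth with 5 × 10^5 CFU/ml inoculum. Agents were twofold serially diluted, starting from 10% DMSO. Drug-free and uninoculated controls were included. Plates were incubated aerobically at 37°C for 24 h; MIC is the lowest concentration giving no visible growth.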

Staphylococcus simulans [3] = assay: Antimicrobial activity against methicillin-susceptible coagulase-negative Staphylococcus simulans after 24 hrs by broth microdilution method; method in brief: as §1
[4] = tested on: Staphylococcus haemolyticus; assay: Antimicrobial activity against methicillin-susceptible coagulase-negative Staphylococcus haemolyticus assessed as susceptible isolates after 24 hrs by broth microdilution method
Staphylococcus simulans [5] = assay: Bactericidal activity against methicillin-susceptible coagulase-negative Staphylococcus simulans after 24 hrs by plate counting method
Method in brief: (§2)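 Clinical staphylococcal isolates from patient body fluids, blood, genital secretions, pus or sputum; species by conventional methods or Vitek. Twofold dilutions in Mueller-Hinton broth, inoculum 5 × 10^5 CFU/ml, 37°C aerobic 24 h (CLSI M7-A6 microdilution). About 100 μl from each well without visible growth spread on MHA; 37°C 24 h. MBC = lowest concentration giving no growth on agar.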

Staphylococcus hominis [6] = assay: Antimicrobial activity against methicillin-susceptible coagulase-negative Staphylococcus hominis after 24 hrs by broth microdilution method; method in brief: as §1
Mammaliicoccus sciuri [7] = assay: Antimicrobial activity against methicillin-resistant coagulase-negative Staphylococcus sciuri assessed as susceptible isolates after 24 hrs by broth microdilution method
Staphylococcus simulans [8] = assay: Antimicrobial activity against methicillin-susceptible coagulase-negative Staphylococcus simulans assessed as resistant isolates after 24 hrs by broth microdilution method
Staphylococcus hominis [9] = assay: Antimicrobial activity against methicillin-resistant coagulase-negative Staphylococcus hominis after 24 hrs by broth microdilution method; method in brief: as §1
Staphylococcus aureus [10] = assay: Bactericidal activity against methicillin-resistant Staphylococcus aureus after 24 hrs by plate counting method
[11] = tested on: Staphylococcus haemolyticus; assay: Bactericidal activity against methicillin-susceptible coagulase-negative Staphylococcus haemolyticus after 24 hrs by plate counting method; method in brief: as §2
Mammaliicoccus sciuri [12] = assay: Antimicrobial activity against methicillin-resistant coagulase-negative Staphylococcus sciuri after 24 hrs by broth microdilution method; method in brief: as §1
Staphylococcus aureus [13] = assay: Antimicrobial activity against methicillin-resistant Staphylococcus aureus assessed as intermediate resistant isolates after 24 hrs by broth microdilution method
Staphylococcus hominis [14] = assay: Antimicrobial activity against methicillin-resistant coagulase-negative Staphylococcus hominis assessed as susceptible isolates after 24 hrs by broth microdilution method
Mammaliicoccus sciuri [15] = assay: Antimicrobial activity against methicillin-susceptible coagulase-negative Staphylococcus sciuri after 24 hrs by broth microdilution method; method in brief: as §1
[16] = tested on: Staphylococcus haemolyticus; assay: Antimicrobial activity against methicillin-susceptible coagulase-negative Staphylococcus haemolyticus after 24 hrs by broth microdilution method; method in brief: as §1
[17] = tested on: Staphylococcus haemolyticus; assay: Antimicrobial activity against methicillin-resistant coagulase-negative Staphylococcus haemolyticus assessed as intermediate resistant isolates after 24 hrs by broth microdilution method
[18] = tested on: Staphylococcus haemolyticus; assay: Antimicrobial activity against methicillin-resistant coagulase-negative Staphylococcus haemolyticus assessed as susceptible isolates after 24 hrs by broth microdilution method
Staphylococcus aureus [19] = assay: Antimicrobial activity against methicillin-resistant Staphylococcus aureus assessed as resistant isolates after 24 hrs by broth microdilution method
[20] = Staphylococcus haemolyticus, 24 h

| Molecule | Activity [1] [%] | MIC50 [2] [µg/mL] | MIC90 [2] [µg/mL] | MIC50 (Staphylococcus simulans [3]) [µg/mL] | MIC90 (Staphylococcus simulans [3]) [µg/mL] | Activity [4] [%] | MBC50 (Staphylococcus simulans [5]) [µg/mL] | MIC50 (Staphylococcus hominis [6]) [µg/mL] | MIC90 (Staphylococcus hominis [6]) [µg/mL] | Activity (Mammaliicoccus sciuri [7]) [%] | Activity (Staphylococcus simulans [8]) [%] | MIC50 (Staphylococcus hominis [9]) [µg/mL] | MIC90 (Staphylococcus hominis [9]) [µg/mL] | MBC50 [11] [µg/mL] | MIC50 (Mammaliicoccus sciuri [12]) [µg/mL] | MIC90 (Mammaliicoccus sciuri [12]) [µg/mL] | Activity (Staphylococcus aureus [13]) [%] | Activity (Staphylococcus hominis [14]) [%] | MIC50 (Mammaliicoccus sciuri [15]) [µg/mL] | MIC90 (Mammaliicoccus sciuri [15]) [µg/mL] | further results |
| --- | --- | --- | --- | --- | --- | --- | --- | --- | --- | --- | --- | --- | --- | --- | --- | --- | --- | --- | --- | --- | --- |
| CN(C)[C@@H]1C(O)=C(C(N)=O)C(=O)[C@@]2(O)C(O)=C3C(=O)c4c(O)cccc4[C@@](C)(O)[C@H]3C[C@@H]12 [TETRACYCLINE] | 12 | 1 (≈ 2.25 µM) | 64 (≈ 144 µM) | 0.5 (≈ 1.13 µM) | 32 (≈ 72 µM) | 69 | 8 (≈ 18 µM) | 0.5 (≈ 1.13 µM) | 32 (≈ 72 µM) | 7 | 4 | 1 (≈ 2.25 µM) | 64 (≈ 144 µM) | 8 (≈ 18 µM) | 1 (≈ 2.25 µM) | 64 (≈ 144 µM) | 0 | 18 | 0.5 (≈ 1.13 µM) | 32 (≈ 72 µM) | MIC (Staphylococcus simulans [3]): 0.5 µg/mL (≈ 1.13 µM); MBC90 (Staphylococcus simulans [5]): 128 µg/mL (≈ 288 µM); MBC (Staphylococcus simulans [5]; Staphylococcus simulans, 24 h): 1 µg/mL (≈ 2.25 µM); MIC (Staphylococcus hominis [6]): 0.5 µg/mL (≈ 1.13 µM); MBC50 (Staphylococcus aureus [10]): 64 µg/mL (≈ 144 µM); MBC90 (Staphylococcus aureus [10]): 512 µg/mL (≈ 1150 µM); MBC (Staphylococcus aureus [10]; Staphylococcus aureus, 24 h): 2 µg/mL (≈ 4.5 µM); MBC90 [11]: 128 µg/mL (≈ 288 µM); MBC [11, 20]: 1 µg/mL (≈ 2.25 µM); MIC (Mammaliicoccus sciuri [15]): 0.5 µg/mL (≈ 1.13 µM); MIC [16]: 0.5 µg/mL (≈ 1.13 µM); MIC50 [16]: 0.5 µg/mL (≈ 1.13 µM); MIC90 [16]: 32 µg/mL (≈ 72 µM); Activity [17]: 7%; Activity [18]: 18% |
| GENTAMICIN | 27 | 8 | 64 | 0.125 | 32 | 73 | 1 | 0.125 | 32 | 7 | 27 | 8 | 64 | 1 | 8 | 64 | 22 | 45 | 0.125 | 32 | MBC (Staphylococcus simulans [5]): 0.25 µg/mL; MBC90 (Staphylococcus simulans [5]): 64 µg/mL; MBC (Staphylococcus aureus [10]): 2 µg/mL; MBC50 (Staphylococcus aureus [10]): 64 µg/mL; MBC90 (Staphylococcus aureus [10]): 128 µg/mL; MBC [11]: 0.25 µg/mL; MBC90 [11]: 64 µg/mL; MIC50 [16]: 0.125 µg/mL; MIC90 [16]: 32 µg/mL; Activity (Staphylococcus aureus [19]): 63%; Activity [17]: 7%; Activity [18]: 45% |
| CN[C@H](CC(C)C)C(=O)N[C@H]1C(=O)N[C@@H](CC(N)=O)C(=O)N[C@H]2C(=O)N[C@H]3C(=O)N[C@H](C(=O)N[C@H](C(=O)O)c4cc(O)cc(O)c4-c4cc3ccc4O)[C@H](O)c3ccc(c(Cl)c3)Oc3cc2cc(c3O[C@@H]2O[C@H](CO)[C@@H](O)[C@H](O)[C@H]2O[C@H]2C[C@](C)(N)[C@H](O)[C@H](C)O2)Oc2ccc(cc2Cl)[C@H]1O [VANCOMYCIN] | 0 | 0.125 (≈ 0.0863 µM) | 2 (≈ 1.38 µM) | 0.25 (≈ 0.173 µM) | 1 (≈ 0.69 µM) | 100 | 1 (≈ 0.69 µM) | 0.25 (≈ 0.173 µM) | 1 (≈ 0.69 µM) | 0 | 12 | 0.125 (≈ 0.0863 µM) | 2 (≈ 1.38 µM) | 1 (≈ 0.69 µM) | 0.125 (≈ 0.0863 µM) | 2 (≈ 1.38 µM) | 0 | 100 | 0.25 (≈ 0.173 µM) | 1 (≈ 0.69 µM) | MIC [2]: 0.125 µg/mL (≈ 0.0863 µM); MBC90 (Staphylococcus simulans [5]): 4 µg/mL (≈ 2.76 µM); MBC (Staphylococcus simulans [5]; Staphylococcus simulans, 24 h): 0.125 µg/mL (≈ 0.0863 µM); MIC (Staphylococcus hominis [9]): 0.125 µg/mL (≈ 0.0863 µM); MBC50 (Staphylococcus aureus [10]): 1 µg/mL (≈ 0.69 µM); MBC90 (Staphylococcus aureus [10]): 2 µg/mL (≈ 1.38 µM); MBC (Staphylococcus aureus [10]; Staphylococcus aureus, 24 h): 0.5 µg/mL (≈ 0.345 µM); MBC90 [11]: 4 µg/mL (≈ 2.76 µM); MBC [11, 20]: 0.125 µg/mL (≈ 0.0863 µM); MIC (Mammaliicoccus sciuri [12]): 0.125 µg/mL (≈ 0.0863 µM); MIC50 [16]: 0.25 µg/mL (≈ 0.173 µM); MIC90 [16]: 1 µg/mL (≈ 0.69 µM); Activity (Staphylococcus aureus [19]): 0%; Activity [17]: 0%; Activity [18]: 100% |
| CC[C@H]1OC(=O)[C@H](C)[C@@H](O[C@H]2C[C@@](C)(OC)[C@@H](O)[C@H](C)O2)[C@H](C)[C@@H](O[C@@H]2O[C@H](C)C[C@H](N(C)C)[C@H]2O)[C@](C)(O)C[C@@H](C)C(=O)[C@H](C)[C@@H](O)[C@]1(C)O [ERYTHROMYCIN] | 27 | 16 (≈ 21.8 µM) | 32 (≈ 43.6 µM) | 0.5 (≈ 0.681 µM) | 16 (≈ 21.8 µM) | 50 | 2 (≈ 2.73 µM) | 0.5 (≈ 0.681 µM) | 16 (≈ 21.8 µM) | 15 | 27 | 16 (≈ 21.8 µM) | 32 (≈ 43.6 µM) | 2 (≈ 2.73 µM) | 16 (≈ 21.8 µM) | 32 (≈ 43.6 µM) | 0 | 11 | 0.5 (≈ 0.681 µM) | 16 (≈ 21.8 µM) | MIC (Staphylococcus simulans [3]): 0.5 µg/mL (≈ 0.681 µM); MBC (Staphylococcus simulans [5]; Staphylococcus simulans, 24 h): 1 µg/mL (≈ 1.36 µM); MIC (Staphylococcus hominis [6]): 0.5 µg/mL (≈ 0.681 µM); MBC (Staphylococcus aureus [10]; Staphylococcus aureus, 24 h): 32 µg/mL (≈ 43.6 µM); MBC [11, 20]: 1 µg/mL (≈ 1.36 µM); MIC (Mammaliicoccus sciuri [15]): 0.5 µg/mL (≈ 0.681 µM); MIC [16]: 0.5 µg/mL (≈ 0.681 µM); MIC50 [16]: 0.5 µg/mL (≈ 0.681 µM); MIC90 [16]: 16 µg/mL (≈ 21.8 µM); Activity (Staphylococcus aureus [19]): 100%; Activity [17]: 15%; Activity [18]: 11% |
| C[C@H]1COc2c(N3CCN(C)CC3)c(F)cc3c(=O)c(C(=O)O)cn1c23.C[C@H]1COc2c(N3CCN(C)CC3)c(F)cc3c(=O)c(C(=O)O)cn1c23.O [LEVOFLOXACIN] | 4 | 0.25 | 4 | 0.25 | 0.5 | 96 | 1 | 0.25 | 0.5 | 15 | 4 | 0.25 | 4 | 1 | 0.25 | 4 | 0 | 26 | 0.25 | 0.5 | MIC [2]: 0.25 µg/mL; MIC (Staphylococcus simulans [3]): 0.25 µg/mL; MBC90 (Staphylococcus simulans [5]): 4 µg/mL; MBC (Staphylococcus simulans [5]; Staphylococcus simulans, 24 h): 0.5 µg/mL; MIC (Staphylococcus hominis [6]): 0.25 µg/mL; MIC (Staphylococcus hominis [9]): 0.25 µg/mL; MBC50 (Staphylococcus aureus [10]): 16 µg/mL; MBC90 (Staphylococcus aureus [10]): 512 µg/mL; MBC (Staphylococcus aureus [10]; Staphylococcus aureus, 24 h): 0.5 µg/mL; MBC90 [11]: 4 µg/mL; MBC [11, 20]: 0.5 µg/mL; MIC (Mammaliicoccus sciuri [12]): 0.25 µg/mL; MIC (Mammaliicoccus sciuri [15]): 0.25 µg/mL; MIC [16]: 0.25 µg/mL; MIC50 [16]: 0.25 µg/mL; MIC90 [16]: 0.5 µg/mL; Activity (Staphylococcus aureus [19]): 82%; Activity [17]: 15%; Activity [18]: 26% |
